MIC data for twelve compounds are collected here from ChEMBL document CHEMBL1287747, “Highly active antimycobacterial derivatives of benzoxazine” (2010).

The structures appear in SMILES notation. ≈ marks a conversion by molar mass, not a printed value.

Common to all, as to assay type: functional
Test [1] concerns Mycobacterium kansasii. Kind of test: Antimycobacterial activity against Mycobacterium kansasii CNCTC My 235/80 after 14 days by microdilution method. The conditions noted are these: CNCTC My 235/80, 336 h. The method, boiled down:
(§1)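 Strains from the Czech National Collection of Type Cultures, tested by dilution micromethod in Šula semisynthetic medium. Incubated at 37 °C and read at 14 and 21 days. MIC is the lowest concentration inhibiting growth.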

Test [2] has as its system Mycobacterium kansasii. Kind of test: Antimycobacterial activity against Mycobacterium kansasii 6509/96 after 21 days by microdilution method. The note with it: 6509/96, 504 h. In a few lines: (§2)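 Clinical isolate that, unlike the standard strain, is not isoniazid-resistant. Tested by dilution micromethod in Šula semisynthetic medium, with compounds added in DMSO at final 1000 down to 0.25 µmol/L in twofold steps. Löwenstein-Jensen plate used as inoculum sterility and growth control. Incubated at 37 °C and read at 14 and 21 days. MIC is the lowest concentration inhibiting growth.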

Test [3] concerns Mycobacterium avium. In words: Antimycobacterial activity against Mycobacterium avium CNCTC My 330/88 after 21 days by microdilution method. The note with it: CNCTC My 330/88, 504 h. The method, boiled down: as §1
Background: In broth dilution the organism is exposed to a series of concentrations in liquid medium.

For test [4], the system named is Mycobacterium tuberculosis. In words: Antimycobacterial activity against Mycobacterium tuberculosis CNCTC My 331/88 after 21 days by microdilution method. The note with it: CNCTC My 331/88, 504 h. The method, boiled down:
as §1

Test [5] concerns Mycobacterium avium. In words: Antimycobacterial activity against Mycobacterium avium CNCTC My 330/88 after 14 days by microdilution method. The note with it: CNCTC My 330/88, 336 h. In a few lines:
as §1

Test [6] deals with Mycobacterium kansasii. Kind of test: Antimycobacterial activity against Mycobacterium kansasii CNCTC My 235/80 after 21 days by microdilution method. The note with it: CNCTC My 235/80, 504 h. The method, boiled down: as §1
The subject of test [7] is Mycobacterium kansasii. In words: Antimycobacterial activity against Mycobacterium kansasii 6509/96 after 14 days by microdilution method. The conditions noted are these: 6509/96, 336 h. In a few lines:
as §2

Test [8] deals with Mycobacterium tuberculosis. In words: Antimycobacterial activity against Mycobacterium tuberculosis CNCTC My 331/88 after 14 days by microdilution method. The note with it: CNCTC My 331/88, 336 h. The method, boiled down:
as §1

Regarding `CCc1ccc(-n2c(=S)oc3cc(Cl)ccc3c2=S)cc1`, the MIC (in general, the lowest concentration found to suppress growth) came to 8 µM (≈ 2.67 µg/mL) in test [1]; 16 µM (≈ 5.34 µg/mL) in test [2]; 8 µM (≈ 2.67 µg/mL) in test [3]; 0.5 µM (≈ 0.167 µg/mL) in test [4]; 4 µM (≈ 1.34 µg/mL) in test [5]; 16 µM (≈ 5.34 µg/mL) in test [6]. Besides, the MIC in test [7] is 8 µM (≈ 2.67 µg/mL); in test [8] it was 0.5 µM (≈ 0.167 µg/mL).
As for `CC(C)(C)c1ccc(-n2c(=S)oc3ccc(Cl)cc3c2=S)cc1`, the MIC in test [1] was 8 µM (≈ 2.9 µg/mL); in test [2] it was 8 µM (≈ 2.9 µg/mL); in test [3], 2 µM (≈ 0.724 µg/mL); in test [4], 0.5 µM (≈ 0.181 µg/mL); in test [5], 1 µM (≈ 0.362 µg/mL); in test [6] it was 8 µM (≈ 2.9 µg/mL). The MIC in test [7] came out at 8 µM (≈ 2.9 µg/mL); in test [8], 0.25 µM (≈ 0.0905 µg/mL).
Take `CCC(C)c1ccc(-n2c(=S)oc3ccc(Cl)cc3c2=S)cc1` (stereo unspecified): the minimal inhibitory concentration (MIC) in test [1] stood at 8 µM (≈ 2.9 µg/mL); in test [2] it was 8 µM (≈ 2.9 µg/mL); in test [3], 32 µM (≈ 11.6 µg/mL); in test [4], 2 µM (≈ 0.724 µg/mL); in test [5] it was 16 µM (≈ 5.79 µg/mL); in test [6], 16 µM (≈ 5.79 µg/mL). The MIC in test [7] is 4 µM (≈ 1.45 µg/mL); in test [8], 1 µM (≈ 0.362 µg/mL).
Consider `CCC(C)c1ccc(-n2c(=O)oc3ccc(Cl)cc3c2=S)cc1` (stereo unspecified), for which the MIC is 8 µM (≈ 2.77 µg/mL) in test [1]; 8 µM (≈ 2.77 µg/mL) in test [2]; 32 µM (≈ 11.1 µg/mL) in test [3]; 1 µM (≈ 0.346 µg/mL) in test [4]; 32 µM (≈ 11.1 µg/mL) in test [5]; 8 µM (≈ 2.77 µg/mL) in test [6]. For the same compound, the MIC in test [7] came to 4 µM (≈ 1.38 µg/mL); in test [8], 0.5 µM (≈ 0.173 µg/mL).
Turning to `CC(C)c1ccc(-n2c(=O)oc3ccc(F)cc3c2=O)cc1`, the MIC stood at 8 µM (≈ 2.39 µg/mL) in test [1]; 16 µM (≈ 4.79 µg/mL) in test [2]; 16 µM (≈ 4.79 µg/mL) in test [3]; 8 µM (≈ 2.39 µg/mL) in test [4]; 8 µM (≈ 2.39 µg/mL) in test [5]; 8 µM (≈ 2.39 µg/mL) in test [6]. In addition, the MIC in test [7] and in test [8] was 8 µM (≈ 2.39 µg/mL) throughout.
Regarding `CC(C)c1ccc(-n2c(=O)oc3ccc(Cl)cc3c2=O)cc1`, the MIC in test [1] came out at 8 µM (≈ 2.53 µg/mL); in test [2], 16 µM (≈ 5.05 µg/mL); in test [3], 32 µM (≈ 10.1 µg/mL); in test [4], 8 µM (≈ 2.53 µg/mL); in test [5] it was 32 µM (≈ 10.1 µg/mL); in test [6], 16 µM (≈ 5.05 µg/mL). For the same compound, the results for the MIC in test [7] and in test [8] were 8 µM (≈ 2.53 µg/mL) and 4 µM (≈ 1.26 µg/mL), respectively.
Consider `Cc1ccc2c(=S)n(-c3ccc(C(C)(C)C)cc3)c(=S)oc2c1`, for which the MIC in test [1] turned out to be 2 µM (≈ 0.683 µg/mL); in test [2] it was 2 µM (≈ 0.683 µg/mL); in test [3], 1 µM (≈ 0.342 µg/mL); in test [4], 0.5 µM (≈ 0.171 µg/mL); in test [5] it was 0.5 µM (≈ 0.171 µg/mL); in test [6], 2 µM (≈ 0.683 µg/mL). For the same compound, the values for the MIC in test [7] and in test [8] were 1 µM (≈ 0.342 µg/mL) and 0.25 µM (≈ 0.0854 µg/mL), respectively.
Consider `CCC(C)c1ccc(-n2c(=S)oc3ccc(F)cc3c2=S)cc1` (stereo unspecified), for which the MIC in test [1] came to 2 µM (≈ 0.691 µg/mL); in test [2], 4 µM (≈ 1.38 µg/mL); in test [3], 1 µM (≈ 0.345 µg/mL); in test [4] it was 0.25 µM (≈ 0.0864 µg/mL); in test [5], 0.5 µM (≈ 0.173 µg/mL); in test [6], 4 µM (≈ 1.38 µg/mL). The MIC turned out to be 2 µM (≈ 0.691 µg/mL) in test [7] and 0.25 µM (≈ 0.0864 µg/mL) in test [8].
As for `CCC(C)c1ccc(-n2c(=O)oc3cc(Cl)ccc3c2=O)cc1` (stereo unspecified), the MIC in test [1] was determined as 8 µM (≈ 2.64 µg/mL); in test [2] it was 8 µM (≈ 2.64 µg/mL); in test [3] it was 8 µM (≈ 2.64 µg/mL); in test [4] it was 4 µM (≈ 1.32 µg/mL); in test [5] it was 8 µM (≈ 2.64 µg/mL); in test [6], 8 µM (≈ 2.64 µg/mL). Moreover, the minimum inhibitory concentration (MIC) is 8 µM (≈ 2.64 µg/mL) in test [7] and 4 µM (≈ 1.32 µg/mL) in test [8].
Turning to `CCc1ccc(-n2c(=S)oc3ccc(Cl)cc3c2=S)cc1`, the MIC stood at 8 µM (≈ 2.67 µg/mL) in test [1]; 6 µM (≈ 2 µg/mL) in test [2]; 16 µM (≈ 5.34 µg/mL) in test [3]; 0.5 µM (≈ 0.167 µg/mL) in test [4]; 8 µM (≈ 2.67 µg/mL) in test [5]; 8 µM (≈ 2.67 µg/mL) in test [6]. In addition, the MIC was determined as 4 µM (≈ 1.34 µg/mL) in test [7] and 0.5 µM (≈ 0.167 µg/mL) in test [8].
With `CC(C)(C)c1ccc(-n2c(=O)oc3ccc(Cl)cc3c2=S)cc1`, the MIC in test [1] is 8 µM (≈ 2.77 µg/mL); in test [2], 8 µM (≈ 2.77 µg/mL); in test [3] it was 2 µM (≈ 0.692 µg/mL); in test [4], 0.5 µM (≈ 0.173 µg/mL); in test [5], 1 µM (≈ 0.346 µg/mL); in test [6] it was 8 µM (≈ 2.77 µg/mL). Besides, the MIC in test [7] worked out at 4 µM (≈ 1.38 µg/mL); in test [8], 0.25 µM (≈ 0.0865 µg/mL).
As for `CC(C)c1ccc(-n2c(=O)oc3cc(Cl)ccc3c2=S)cc1`, the MIC in test [1] amounted to 8 µM (≈ 2.65 µg/mL); in test [2], 8 µM (≈ 2.65 µg/mL); in test [3], 8 µM (≈ 2.65 µg/mL); in test [4], 1 µM (≈ 0.332 µg/mL); in test [5], 8 µM (≈ 2.65 µg/mL); in test [6], 8 µM (≈ 2.65 µg/mL). The results for the MIC in test [7] and in test [8] were 4 µM (≈ 1.33 µg/mL) and 0.5 µM (≈ 0.166 µg/mL), respectively.
